An excerpt weighted towards active compounds, which were near 2.1% of everything screened.
C2C12 statin: suppressors of simvastatin-induced myotoxicity in C2C12 myotubes. ATP luminescence, 48 h; scaled: DMSO 0, geranylgeraniol control 100. rescue of ATP level, % at 7.49 µM. hit rate 0.78% among 330,000;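 active = mean ATP rescue above about 67%, or every replicate alone reaching that limit, limit read from the data, passing the limit was not always enough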;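 note: myotubes were challenged with 10 µM simvastatin during compound exposure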
APOBEC3G inh: inhibitors of human APOBEC3G DNA deaminase | hit rate 0.28% among 330,000 | recombinant A3G, ssDNA deamination FAM/TAMRA fluorescence | AID 493012 | inhibition, % at 20 µM | Q9HC16;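 active = inhibition of at least 40% at 20 µM, with no more than 30% in the related APOBEC3A deaminase screen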;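 note: plate controls were DMSO wells with A3G for no effect and wells lacking A3G enzyme for full effect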
APOBEC3A inh: inhibitors of human APOBEC3A DNA deaminase. recombinant A3A, FAM/TAMRA ssDNA deamination fluorescence. P31941. hit rate 0.41% among 330,000. inhibition, % at 20 µM;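 active = at least 40% inhibition at 20 µM here, with at most 30% in a related deaminase screen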;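 note: plate controls were A3A with DMSO for no effect and wells lacking A3A enzyme for full effect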
Target sequence (P31941 whole entry, looked up): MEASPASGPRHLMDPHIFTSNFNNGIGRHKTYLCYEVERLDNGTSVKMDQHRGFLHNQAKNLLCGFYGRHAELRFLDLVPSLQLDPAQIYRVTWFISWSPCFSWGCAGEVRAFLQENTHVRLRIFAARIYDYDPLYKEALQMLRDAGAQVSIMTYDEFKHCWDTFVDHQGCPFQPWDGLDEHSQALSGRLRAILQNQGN
ARFGAP1 inh: inhibitors of rat ARFGAP1. inhibition, % at 16.5 µM. Q62848. hit rate 0.26% among 360,000. AID 651572. Arfgap1-stimulated ARF1 GTP hydrolysis, GDP FP detection;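 active = inhibition above a per-plate limit, mean inhibition of low control wells plus 3 SD, cut at about 25% in these data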;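 note: 0% = DMSO wells with enzyme and 100% = wells lacking Arfgap1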
Target sequence (Q62848 1-136 limits assumed): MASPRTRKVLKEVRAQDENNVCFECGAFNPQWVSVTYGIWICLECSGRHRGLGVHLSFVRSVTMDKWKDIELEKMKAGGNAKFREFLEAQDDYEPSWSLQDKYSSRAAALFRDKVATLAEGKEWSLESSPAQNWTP
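material = rat Arfgap1 catalytic domain, aa 1-136 | also added = human ARF1(Δ1-17)-GTP substrate | compound dosing = one concentration, 16.5 µM, DMSO 1.26% | times = GTP hydrolysis reaction 2 h at 25 °C | measured by = FP, GDP Alexa 633 tracer displaced from anti-GDP antibody, 620/688 nm | evaluation = percent inhibition of Arfgap1-stimulated GTP hydrolysis | replication = single well per compound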
Mot1-301 SUMO: blocks SUMOylation pathway, rescuing yeast Mot1-301 growth; growth rescue, % at 18.8 µM; AID 2716; hit rate 1% among 320,000; S. cerevisiae Mot1-301 growth rescue, ATP luminescence, 38.5C; percent above DMSO median, 100 means doubled;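 active = every valid replicate shows activation above 250% relative to neutral control wells; inactive = the rest, any valid replicate at or below 250%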;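 note: OY570 slx delta 5 strain wells were the positive control but not used for scaling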
ASAP1 inh: blocks human ASAP1-stimulated Arf1 GTP hydrolysis; Q9ULH1; GDP FP detection; inhibition, % at 16.5 µM; hit rate 0.19% among 360,000; in the data active = inhibition above about 25%;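 note: 0% = vehicle with enzyme and substrate and 100% = no enzyme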
Yeast Mot1 SUMO: SUMO pathway inhibitors in yeast Mot1-301 growth. shares compounds with Mot1-301 SUMO. S. cerevisiae Mot1-301 galactose growth, ATP luminescence, 24 h; -100 = growth of slx-deleted rescue strain. AID 493004. growth activity, percent, % at 42 µM. 2,300 tested, under 10 active;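 active = Signal drops as the depositor expects, and the fitted half-maximal dose is no more than ten times the top valid tested dose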;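 note: more negative values mean stronger growth rescue toward the control strain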
Numbers without * were called inactive; x = no result shown; + = active, no number.

SMILES | C2C12 statin | APOBEC3G inh | APOBEC3A inh | ARFGAP1 inh | Mot1-301 SUMO | ASAP1 inh | Yeast Mot1 SUMO
CCC(C)(C)NC(=O)C(c1ccc(C)cc1)N(CC1CCCO1)C(=O)CNC(=O)c1cccs1 (centres undefined) | 7 | -4 | -3 | 0 | 688* | 10 | 0
CN(c1cccnc1)c1ncnc2[nH]ncc12 | 6 | -6 | -5 | 8 | + | 1 | 0
O=C(Nc1ccc(F)cc1)N[C@H]1C=C[C@H](CC(=O)N2CCOCC2)O[C@@H]1CO | -27 | x | x | x | x | x | x
C[C@@H]1CN([C@@H](C)CO)C(=O)c2cccc(NC(=O)NC3CCCCC3)c2O[C@@H]1CN(C)S(C)(=O)=O | 7 | x | x | x | x | x | x
COc1cc2c(cc1NC(=O)c1cccnc1)oc1ccccc12 | -54 | -3 | 1 | 9 | 555* | 1 | -1
CC(C)C(=O)Nc1ccc2c(c1)C(=O)N(C)[C@H]1CC[C@H](CC(=O)Nc3cccc(F)c3)O[C@@H]1CO2 | 11 | x | x | x | x | x | x
C[C@@H]1CN([C@H](C)CO)C(=O)c2cc(C3=CCCC3)cnc2O[C@@H]1CN(C)Cc1cccc(F)c1 | 19 | x | x | x | x | x | x
O=C1CN(C(=O)COC(=O)c2ccccc2NCc2ccco2)c2ccccc2N1 | x | -4 | 0 | 6 | 728* | 11 | 0
CC[C@]12CCCN3CCc4c(n(c5ccccc45)C(=O)C1)[C@@H]32 | 5 | -6 | -2 | 19 | -21 | -6 | x
C[C@H]1CN([C@@H](C)CO)C(=O)c2cc(C#CCC3CCCC3)cnc2O[C@@H]1CN(C)C(=O)CN(C)C | 3 | x | x | x | x | x | x
CCCN(C)C[C@@H]1Oc2cc(-c3ccccc3C)ccc2S(=O)(=O)N([C@H](C)CO)C[C@@H]1C | 3 | x | x | x | x | x | x
C=CCNC(=O)NC(=O)COC(=O)/C(C#N)=C/c1cc(C)n(CC(C)C)c1C | -24 | -7 | -2 | -3 | + | 15 | 1
C[C@H]1CN([C@@H](C)CO)C(=O)c2cccc(NC(=O)Nc3ccc(F)cc3)c2O[C@H]1CN(C)C(=O)Nc1ccc(F)cc1 | -6 | x | x | x | x | x | x
COc1ccc(-c2nnc(SCC(=O)N3CCCCC3)o2)cc1 | 19 | 1 | 5 | -1 | 542* | 6 | 0
OC(c1ccccc1)c1ncc(-c2ccc(C(F)(F)F)cc2)[nH]1 (centres undefined) | x | x | x | -7 | x | -15 | x
CC1(C)CCc2cc(CN3CCN(c4ccccn4)CC3)ccc2O1 | -4 | -7 | -5 | -8 | 725* | 14 | 0
CCNC(=S)NNC(=O)c1ccc(=O)n(Cc2ccccc2)c1 | 1 | -4 | 7 | -6 | 834* | -8 | 0
NC(=Nc1ccccc1)Nc1ccccc1 | 9 | -7 | -3 | 4 | -28 | -7 | x
COc1ccc(Cl)cc1N(C(=O)c1ccco1)C(C(=O)NC1CCCC1)c1ccncc1 (centres undefined) | -8 | -7 | -2 | -3 | 407* | 7 | 0
COc1ccc(-c2nc(C#N)c(NC(C)c3ccccc3)o2)cc1OC (centres undefined) | 35 | -3 | -1 | 8 | 417* | -5 | 1
CC(CC(=O)c1cccs1)CC(=O)c1cccs1 | -6 | -6 | -6 | -10 | 24 | -2 | x
C=CSc1sc(Cl)c(N(C)C)c1[N+](=O)[O-] | 8 | 1 | 4 | -7 | 411* | -14 | 0
C[C@H](CO)N1C[C@H](C)[C@@H](CN(C)C(=O)Nc2ccc(C(F)(F)F)cc2)OCCCC[C@H](C)Oc2ccc(NC(=O)C3CCCCC3)cc2C1=O | -2 | x | x | x | x | x | x
Nc1nc(CSc2nnnn2-c2ccc(Cl)cc2)nc(N2CCOCC2)n1 | x | -2 | 0 | 1 | 376* | -7 | 0
COCC(=O)N(C)C[C@@H]1Oc2ncc(C#CC(C)(C)O)cc2C(=O)N([C@H](C)CO)C[C@H]1C | 0 | x | x | x | x | x | x
SMILES | C2C12 statin | APOBEC3G inh | APOBEC3A inh | ARFGAP1 inh | Mot1-301 SUMO | ASAP1 inh | Yeast Mot1 SUMO
COC(=O)C1=C(C)N(Cc2ccccc2)C(=S)N[C@H]1c1cccc(F)c1 | 5 | -4 | -5 | 7 | 584* | -2 | 1
CNC[C@H]1Oc2ccc(N)cc2C(=O)N([C@H](C)CO)C[C@@H]1C | -15 | x | x | x | x | x | x
Nc1nnc(CC(=O)N2CCCCC2)s1 | -3 | -2 | -2 | 9 | 396* | 0 | 0
CC1CCCC(C)N1/N=C/c1cc(Br)cc(Br)c1O (centres undefined) | 3 | -1 | 4 | -3 | 476* | -5 | -1
COc1ccccc1NC(=O)c1nn(-c2cccc(C(F)(F)F)c2)ccc1=O | -5 | -4 | -1 | 2 | + | 11 | 0
Cc1cnc(NC(=O)CN2CCN(c3ccccc3F)CC2)s1 | x | -5 | -3 | -8 | 990* | 8 | 0
CC(=O)c1ccc(C(=O)N2CCCC(N3CCN(c4ccc(F)cc4)CC3)C2)s1 (centres undefined) | -8 | -5 | -1 | 2 | 508* | 9 | 0
CC1CC(C)CN(C(=O)Cn2c(=O)n(CCCCC(=O)NC3CCCC3)c(=O)c3ccccc32)C1 (centres undefined) | x | -5 | -5 | 3 | -10 | -10 | x
COc1ccc(-c2nc(NC(=O)CCNC(=O)c3ccco3)sc2C)cc1 | 13 | -6 | 1 | 11 | 368* | 15 | 0
CCOC(=O)CNC=C(C(=O)OCC)C(=O)OCC | 25 | -1 | 4 | 1 | -9 | -2 | x
C[C@@H]1CN([C@H](C)CO)C(=O)c2cc(NC(=O)Nc3ccc(F)cc3)ccc2O[C@@H](C)CCCCO[C@@H]1CN(C)Cc1ccncc1 | 3 | x | x | x | x | x | x
COc1ccc(/C=C/C(=O)Nc2cc(S(=O)(=O)N3CCCCC3)ccc2N2CCCCC2)cc1OC | x | -10 | -2 | -9 | -8 | 1 | x
Cc1onc(-c2ccccc2Cl)c1C(=O)N1CCc2ccccc2C1 | 20 | -2 | -1 | 5 | 680* | 3 | 0
CC(C)CC(=O)Nc1ccc(C(=O)CN2C(=O)NC3(CCOc4ccccc43)C2=O)cc1 (centres undefined) | -36 | -5 | -2 | 6 | 566* | 12 | 1

Screening results deposited in PubChem by several laboratories.
